This is an account of results in ChEMBL document CHEMBL1132645, “Novel arylpyrazino[2,3-c][1,2,6]thiadiazine 2,2-dioxides as inhibitors of platelet aggregation. 1. Synthesis and pharmacological evaluation” (1999).

Holding throughout (type): functional
Assay [1] is filed under the species Oryctolagus cuniculus. Briefly: Compound was screened for its platelet aggregation induced by adenosine diphosphate in vitro in rabbit. Details: concentration or dose not given beside the values. Summed up: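 Rabbit citrated PRP (male New Zealand white, 2.5–3.5 kg, cardiac puncture), adjusted to 5 × 10⁵ platelets/μL with PPP. Compound in DMSO preincubated 10 min at 37 °C, then ADP 1–2 μM added. Born aggregometry read at 5 min. Single fixed concentration; result is percent inhibition of maximal amplitude against paired vehicle controls.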

Assay [2] is filed under the species Oryctolagus cuniculus. Briefly: Compound was screened for its platelet aggregation induced by arachidonic acid in vitro in rabbit. The method, boiled down: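 Rabbit citrated PRP, 5 × 10⁵ platelets/μL, compound preincubated in DMSO 10 min at 37 °C, then arachidonic acid 1 mM. Born aggregometry at 5 min, triplicate for each concentration. Value is EC100, the lowest concentration giving complete inhibition, read from concentration–response data.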

Assay [3] deals with Rattus norvegicus. Briefly: In vivo inhibitory activity after 120 min of 100 mg/kg oral administration induced by collagen in rats. As to conditions: 2 h. The method, boiled down: (§1)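 Male Wistar rats, 200–250 g, fasted overnight, were dosed by oral gavage with compound suspended in 0.25% carboxymethylcellulose in 10% Tween 80 (10 mL/kg). Blood was drawn by cardiac puncture under ether at 30 or 120 min and anticoagulated with heparin 1 U/mL final. PRP was diluted to (4–5) × 10⁵ cells/μL. Agonists: AA 0.4 mM, collagen 1–2 μg/mL, I-BOP 225–250 nM. Percent inhibition read at 5 min; 3–5 determinations, mean ± SEM.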

Assay [4] has as its system Rattus norvegicus. Briefly: In vivo inhibitory activity after 120 min of 100 mg/kg oral administration induced by arachidonic acid in rats. As to conditions: 2 h. The method, boiled down:
as §1

Assay [5] relates to Rattus norvegicus. Briefly: In vivo inhibitory activity after 120 min of 100 mg/kg oral administration induced by I-BOP in rats. Conditions: 2 h. Summed up:
as §1

A further assay is filed under the species Homo sapiens. Briefly: Compound was screened for its platelet aggregation induced by collagen in vitro in human platelets at conc 1 mM. Summed up: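 Human citrated PRP (blood from consenting volunteers, 3.8% trisodium citrate 9:1; PRP 250g 10 min, PPP 2000g 20 min, room temperature), adjusted to 3 × 10⁵ platelets/μL with PPP. Compounds in DMSO preincubated 10 min at 37 °C. Agonists: AA 1 mM, collagen 1–2 μg/mL, U46619 1.4 μM, I-BOP 225–250 nM. Born turbidimetric aggregometry read 5 min after agonist; inhibition of maximal amplitude versus paired vehicle; 3–4 determinations, mean ± SEM.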

Assay [6] deals with Rattus norvegicus. Briefly: In vivo inhibitory activity after 120 min of 25 mg/kg oral administration induced by collagen in rats. Conditions: 2 h.
Assay [7] has as its system Rattus norvegicus. Briefly: In vivo inhibitory activity after 120 min of 25 mg/kg oral administration induced by I-BOP in rats. As to conditions: 2 h.
The subject of assay [8] is Rattus norvegicus. Briefly: In vivo inhibitory activity after 120 min of 25 mg/kg oral administration induced by arachidonic acid in rats. Conditions: 2 h.
The test system of assay [9] is Rattus norvegicus. Briefly: In vivo inhibitory activity after 30 min of 100 mg/kg oral administration induced by arachidonic acid in rats. As to conditions: 0.5 h. The method, boiled down:
as §1

The subject of assay [10] is Rattus norvegicus. Briefly: In vivo inhibitory activity after 30 min of 100 mg/kg oral administration induced by I-BOP in rats. As to conditions: 0.5 h. The method, boiled down:
as §1

Assay [11] has as its system Rattus norvegicus. Briefly: In vivo inhibitory activity after 30 min of 100 mg/kg oral administration induced by collagen in rats. As to conditions: 0.5 h. Summed up: as §1

`CCN1c2nc(-c3ccccc3)c(C)nc2C(N)=NS1(=O)=O` returned an Inhibitory response in the assay filed under Oryctolagus cuniculus [1] of 59%. In the assay listed under Oryctolagus cuniculus [2], this compound yielded an EC100 of 0.001 mg/mL.
In the assay listed under Oryctolagus cuniculus [1], `CN1c2ncc(-c3ccccc3)nc2C(N)=NS1(=O)=O` had an Inhibitory response of 43%. For the same compound, the EC100 in the assay listed under Oryctolagus cuniculus [2] came to 0.0003 mg/mL.
With `CCOC(=O)CN1c2nc(-c3ccccc3)c(Br)nc2C(N)=NS1(=O)=O`, the Inhibitory response in the assay filed under Oryctolagus cuniculus [1] was 36%. Besides, the EC100 in the assay listed under Oryctolagus cuniculus [2] came out at 0.01 mg/mL.
The compound `CCN1c2nc(-c3cccs3)c(-c3cccs3)nc2C(N)=NS1(=O)=O` came in with an Inhibitory response in the assay listed under Oryctolagus cuniculus [1] of 43%. Further, the EC100 in the assay filed under Oryctolagus cuniculus [2] worked out at 0.003 mg/mL.
In the assay filed under Oryctolagus cuniculus [1], `CC(C)(C)OC(=O)CN1c2nc(-c3ccccc3)c(-c3ccccc3)nc2C(N)=NS1(=O)=O` returned an Inhibitory response of 32%. In the assay listed under Oryctolagus cuniculus [2], the EC100 amounted to 0.001 mg/mL.
Turning to `CC(=O)Oc1ccccc1C(=O)O` [ASPIRIN], the inhibition in vivo (as a rule, the drop in the measured response relative to a control, in per cent) at 100 mg/kg in the assay on Rattus norvegicus [3] was 84.6%; in the assay on Rattus norvegicus [4] it was 93.8%; with Rattus norvegicus [5], 0.9%. In the assay filed under Oryctolagus cuniculus [2], the EC100 was 0.0025 mg/mL. Further, in the assay filed under Homo sapiens, at 1000 µM the inhibition was 94%.
Consider `CCN1c2nc(-c3ccccc3)c(Cl)nc2C(N)=NS1(=O)=O`, for which the Inhibitory response in the assay listed under Oryctolagus cuniculus [1] was found to be 23%. The EC100 in the assay filed under Oryctolagus cuniculus [2] came out at 0.01 mg/mL.
As to `Clc1ccccc1CN1CCc2sccc2C1` [TICLOPIDINE], the results for the inhibition in vivo at 100 mg/kg with Rattus norvegicus [3], with Rattus norvegicus [4] and in the assay with Rattus norvegicus [5] were 98.7%, 0.9% and 57.1%, respectively.
As to `NC(=O)CN1c2nc(-c3ccccc3)c(-c3ccccc3)nc2C(N)=NS1(=O)=O`, the Inhibitory response in the assay listed under Oryctolagus cuniculus [1] is on record as 47%. Also, the EC100 in the assay filed under Oryctolagus cuniculus [2] is 0.003 mg/mL.
In the case of `O=C(O)CCn1c2c(c3ccccc31)CC(NS(=O)(=O)c1ccc(F)cc1)CC2` (stereo not given), the inhibition in vivo at 25 mg/kg with Rattus norvegicus [6] turned out to be 95.3%; with Rattus norvegicus [7], 72.5%; in the assay with Rattus norvegicus [8] it was 74.2%.
Turning to `CN1c2nc(-c3ccco3)c(-c3ccco3)nc2C(N)=NS1(=O)=O`, the Inhibitory response in the assay listed under Oryctolagus cuniculus [1] is on record as 63%. Besides, the EC100 in the assay filed under Oryctolagus cuniculus [2] was determined as 0.001 mg/mL.
For `CCN1c2nc(C)c(-c3ccccc3)nc2C(N)=NS1(=O)=O`, the inhibition in vivo at 100 mg/kg in the assay with Rattus norvegicus [3] came to 47.2%; in the assay with Rattus norvegicus [4], 48.8%; in the assay with Rattus norvegicus [9], 20%; in the assay on Rattus norvegicus [10] it was 59.6%; in the assay on Rattus norvegicus [11], 93.5%; in the assay with Rattus norvegicus [5], 50.3%. The compound also came in with an Inhibitory response in the assay filed under Oryctolagus cuniculus [1] of 47%. In the assay listed under Oryctolagus cuniculus [2], the EC100 was determined as 0.001 mg/mL.
`NC1=NS(=O)(=O)N(Cc2ccccc2)c2nc(-c3ccccc3)c(-c3ccccc3)nc21` came in with an Inhibitory response in the assay filed under Oryctolagus cuniculus [1] of 30%. In the assay filed under Oryctolagus cuniculus [2], the EC100 is 0.003 mg/mL.
For `CCN1c2nc(-c3ccccc3)c(-c3ccccc3)nc2C(N)=NS1(=O)=O`, the inhibition in vivo at 100 mg/kg in the assay on Rattus norvegicus [3] stood at 26.3%; with Rattus norvegicus [4], 1%; with Rattus norvegicus [9], 6.5%; with Rattus norvegicus [10], 100%; with Rattus norvegicus [11] it was 82.6%; with Rattus norvegicus [5] it was 30%. For the same compound, in the assay listed under Oryctolagus cuniculus [1], the Inhibitory response is 46%. In addition, the EC100 in the assay filed under Oryctolagus cuniculus [2] is 0.0003 mg/mL.
The compound `CCOC(=O)CN1c2nc(-c3ccccc3)c(-c3ccccc3)nc2C(N)=NS1(=O)=O` displayed an Inhibitory response in the assay listed under Oryctolagus cuniculus [1] of 30%. The same compound showed an EC100 in the assay filed under Oryctolagus cuniculus [2] of 0.0001 mg/mL.
Turning to `CN1c2nc(-c3ccccn3)c(-c3ccccn3)nc2C(N)=NS1(=O)=O`, the Inhibitory response in the assay listed under Oryctolagus cuniculus [1] was 43%. Further, in the assay filed under Oryctolagus cuniculus [2], the EC100 stood at 0.003 mg/mL.
`Nc1ncnc2c1ncn2[C@@H]1O[C@H](CO)[C@@H](O)[C@H]1O` [ADENOSINE] returned an Inhibitory response in the assay listed under Oryctolagus cuniculus [1] of 64%.
